Source: publication PMC3525873 (British Journal of Pharmacology, 2012)

Experiments:
Assay type in all cases: cell-based
[1] = target: STIM1/Orai1-mediated SOCE (Rattus norvegicus, UniProt Q5M848); assay: Fura-2 Ca2+ re-addition, thapsigargin-depleted native RBL-2H3 cells
Method in brief: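 Native RBL-2H3 cells were loaded with 2 μM Fura-2-AM for 45 min and perfused in Ca2+-free extracellular solution at room temperature. Stores depleted with 1 μM thapsigargin for 5 min. Test compound present ≥5 min before and throughout. Ca2+ entry evoked by 2 mM Ca2+ re-addition; 340/380 nm ratio read (510 nm emission). Inhibition expressed as % of control peak entry. IC50 by 4-parameter logistic fit; 3–5 experiments, 29–80 cells.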

TRPC3 = target: T1, TRPC3 (Homo sapiens, UniProt Q13507); assay: Patch-clamp of TRPC3 currents in HEK293 cells transiently expressing TRPC3; settings: 3 μM pre-incubation, carbachol
T1 sequence (Q13507 74-921 limits assumed): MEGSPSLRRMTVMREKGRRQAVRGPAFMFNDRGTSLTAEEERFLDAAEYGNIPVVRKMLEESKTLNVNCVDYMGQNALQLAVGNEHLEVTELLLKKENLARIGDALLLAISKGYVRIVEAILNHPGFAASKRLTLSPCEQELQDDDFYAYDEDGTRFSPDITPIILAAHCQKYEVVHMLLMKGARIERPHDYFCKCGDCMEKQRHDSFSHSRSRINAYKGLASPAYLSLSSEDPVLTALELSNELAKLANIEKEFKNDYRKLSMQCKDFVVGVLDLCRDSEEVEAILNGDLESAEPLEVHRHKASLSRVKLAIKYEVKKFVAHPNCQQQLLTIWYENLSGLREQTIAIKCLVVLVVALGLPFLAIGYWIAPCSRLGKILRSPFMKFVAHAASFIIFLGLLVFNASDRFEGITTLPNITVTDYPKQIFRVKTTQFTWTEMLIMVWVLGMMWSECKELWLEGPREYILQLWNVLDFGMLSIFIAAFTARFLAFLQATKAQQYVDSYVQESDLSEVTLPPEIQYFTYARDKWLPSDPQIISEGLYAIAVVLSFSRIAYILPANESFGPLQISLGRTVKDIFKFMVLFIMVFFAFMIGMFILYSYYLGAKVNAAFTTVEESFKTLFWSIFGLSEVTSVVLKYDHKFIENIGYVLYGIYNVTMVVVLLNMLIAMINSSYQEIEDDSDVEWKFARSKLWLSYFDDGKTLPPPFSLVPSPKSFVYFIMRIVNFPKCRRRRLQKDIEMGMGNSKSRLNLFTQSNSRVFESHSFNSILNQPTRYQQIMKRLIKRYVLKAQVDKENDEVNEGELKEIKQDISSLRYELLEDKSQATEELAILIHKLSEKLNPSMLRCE

[2] = target: CRAC currents in native RBL-2H3 cells (Rattus norvegicus, UniProt Q5M848); assay: Patch-clamp of CRAC currents in native RBL-2H3 cells; settings: for Effect on CRAC Ca2+ entry-mediating conductance: 3 μM pre-incubation
Method in brief: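 Whole-cell recording of native RBL-2H3 cells at room temperature. Stores depleted passively by 20 mM EGTA in the Cs-methanesulphonate pipette solution (pH 7.2). Bath contained 20 mM CaCl2 (pH 7.4). Ramps from −90 to +90 mV over 1 s, holding +30 mV. Test compound at 3 μM, pre-incubated or applied acutely. Net current (minus basal) read at −85 mV 300 s after break-in; n ≥ 6 cells.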

NFAT = assay: GFP-NFAT translocation in RBL-2H3 cells; settings: 10 μM, thapsigargin 1 μM then 2 mM Ca2+ re-addition
Method in brief: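 RBL-2H3 cells electroporated with GFP-NFAT (20 μg DNA, 300 V, 275 μF) 12–18 h beforehand, on coverslips. In nominally Ca2+-free buffer, stores depleted with 1 μM thapsigargin for 5 min, then 2 mM CaCl2 added. Test compound at 10 μM in all buffers. Basal taken before depletion. Cells fixed in paraformaldehyde with DAPI-stained nuclei. Nuclear/cytosolic GFP intensity ratio measured; ≥18 cells per condition.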

RBL-2H3 cells = assay: Degranulation assay; settings: ionomycin 0.4 μM
Method in brief: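 RBL-2H3 cells grown to confluency, washed in RBL-2H3 buffer with 2 mM CaCl2, all incubations at 37°C. Test compound (3 or 10 μM) for 15 min, then ionomycin 0.4 μM final for 30 min. Stopped with 0.4 M glycine (pH 10.7), A405 read. Untreated and 2% triton-lysed cells served as basal/maximal references. n = 3 passages.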

STIM1/Orai1 = STIM1/Orai1 (Homo sapiens, UniProt Q96D31)
Method in brief: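 Whole-cell recording at room temperature in HEK293 transiently co-expressing CFP-STIM1 and YFP-Orai1. CRAC activated by 20 mM EGTA in the pipette with 10 mM CaCl2 in the bath. Bath then switched to divalent-free solution to carry Na+ current. Test compound (10 μM) applied acutely; current followed over time; n = 4 cells.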

Sequence of STIM1/Orai1-mediated SOCE (Q5M848 whole entry, the tested form may be a part): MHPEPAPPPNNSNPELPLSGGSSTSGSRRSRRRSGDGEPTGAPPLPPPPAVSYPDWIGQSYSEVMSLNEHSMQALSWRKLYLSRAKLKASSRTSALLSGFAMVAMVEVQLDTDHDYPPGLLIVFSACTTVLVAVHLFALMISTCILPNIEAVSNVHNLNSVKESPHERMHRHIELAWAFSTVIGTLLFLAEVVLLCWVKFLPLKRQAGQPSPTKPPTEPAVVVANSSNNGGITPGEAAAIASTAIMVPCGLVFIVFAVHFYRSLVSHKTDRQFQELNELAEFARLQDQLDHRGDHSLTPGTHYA
Sequence of CRAC currents in native RBL-2H3 cells (Q5M848 whole entry): as the sequence (Q5M848 whole entry, the tested form may be a part) above
Sequence of STIM1/Orai1 (Q96D31 whole entry, species assumed): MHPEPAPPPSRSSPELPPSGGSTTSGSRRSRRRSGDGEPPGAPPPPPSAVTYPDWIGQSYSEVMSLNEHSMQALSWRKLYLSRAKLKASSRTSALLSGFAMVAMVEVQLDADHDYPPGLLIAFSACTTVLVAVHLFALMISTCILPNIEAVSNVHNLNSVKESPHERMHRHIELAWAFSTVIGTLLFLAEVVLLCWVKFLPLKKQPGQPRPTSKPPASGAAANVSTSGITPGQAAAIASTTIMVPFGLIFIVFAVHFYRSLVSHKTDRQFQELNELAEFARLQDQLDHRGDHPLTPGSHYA
Sequence of STIM1/Orai1 (Q13586 23-685 partner, species assumed): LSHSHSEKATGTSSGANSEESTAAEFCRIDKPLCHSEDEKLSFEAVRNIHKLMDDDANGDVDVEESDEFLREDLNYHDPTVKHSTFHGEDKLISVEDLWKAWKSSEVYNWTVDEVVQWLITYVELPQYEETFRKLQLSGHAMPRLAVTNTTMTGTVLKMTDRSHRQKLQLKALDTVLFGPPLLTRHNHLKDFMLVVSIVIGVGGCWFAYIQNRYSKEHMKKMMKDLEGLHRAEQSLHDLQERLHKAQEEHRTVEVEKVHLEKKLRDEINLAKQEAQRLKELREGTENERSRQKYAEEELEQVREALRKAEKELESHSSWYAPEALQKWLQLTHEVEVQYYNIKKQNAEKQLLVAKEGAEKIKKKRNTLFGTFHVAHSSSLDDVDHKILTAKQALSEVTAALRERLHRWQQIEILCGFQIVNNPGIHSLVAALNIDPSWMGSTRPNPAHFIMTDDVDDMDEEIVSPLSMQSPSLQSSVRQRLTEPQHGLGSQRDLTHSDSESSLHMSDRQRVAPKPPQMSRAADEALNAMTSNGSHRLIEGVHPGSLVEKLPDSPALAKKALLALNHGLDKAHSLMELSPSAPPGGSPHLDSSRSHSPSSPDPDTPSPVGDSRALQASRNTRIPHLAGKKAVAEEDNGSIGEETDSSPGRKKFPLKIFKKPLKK

Row | Structure (SMILES) | IC50 [1] [µM] | Higher potency in SOCE model than in TRPC3-ROCE model, orders of magnitude ([1]; RBL-2H3 SOCE vs TRPC3 ROCE) [OM] | Higher potency in SOCE model than in TRPC3-ROCE model ([1]; ratio of IC50 values, RBL-2H3 SOCE vs TRPC3 ROCE) | Effect on TRPC3 Ca2+ entry-mediating conductance (TRPC3) | Effect on CRAC Ca2+ entry-mediating conductance [2] | Effect on NFAT translocation (NFAT) | Effect on ionomycin-initiated degranulation (RBL-2H3 cells; 3 μM) | Effect on ionomycin-initiated degranulation (RBL-2H3 cells; 10 μM) | Effect on native CRAC currents upon acute administration ([2]; acute administration, 3 μM, native RBL-2H3 cells) | Effect on divalent-free sodium current through CRAC pore (STIM1/Orai1; 10 μM, divalent-free conditions) | Effect on reconstituted CRAC pore currents upon acute administration (STIM1/Orai1; HEK293 expressing STIM1 and Orai1, passive store depletion with EGTA)
1 | Cc1nnsc1C(=O)Nc1ccc(-n2nc(C(F)(F)F)cc2C(F)(F)F)cc1 [Pyr2, N-(4-(3,5-bis(trifluoromethyl)-1H-pyrazole-1-yl)phenyl)-4-methyl-1,2,3-thiadiazole-5-carboxamide] | 0.59 | 0.85 | sevenfold | completely eliminated | completely eliminated | clearly inhibited NFAT translocation | substantially reduced degranulation | suppressed responses down to basal levels |  |  | 
2 | CCOC(=O)c1cnn(-c2ccc(NC(=O)C(Cl)=C(Cl)Cl)cc2)c1C(F)(F)F [Pyr3, ethyl 1-(4-(2,3,3-trichloroacrylamido)phenyl)-5-(trifluoromethyl)-1H-pyrazole-4-carboxylate] |  |  |  | completely eliminated | completely eliminated | clearly inhibited NFAT translocation | substantially reduced degranulation | suppressed responses down to basal levels | rapidly suppresses | affecting sodium influx through it | acutely blocks a reconstituted CRAC pore in a dose-dependent, non-reversible manner
